SENP6 block: SENP6 protease inhibition | Recombinant SENP6 catalytic domain, aminoluciferin luminescence | actives 1.8% (n = 330,000) | inhibition, % at 10 µM;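 active = inhibition above about 50% at the single tested dose, limit read from the data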
Target sequence (Q9GZR1 628-1112 limits assumed): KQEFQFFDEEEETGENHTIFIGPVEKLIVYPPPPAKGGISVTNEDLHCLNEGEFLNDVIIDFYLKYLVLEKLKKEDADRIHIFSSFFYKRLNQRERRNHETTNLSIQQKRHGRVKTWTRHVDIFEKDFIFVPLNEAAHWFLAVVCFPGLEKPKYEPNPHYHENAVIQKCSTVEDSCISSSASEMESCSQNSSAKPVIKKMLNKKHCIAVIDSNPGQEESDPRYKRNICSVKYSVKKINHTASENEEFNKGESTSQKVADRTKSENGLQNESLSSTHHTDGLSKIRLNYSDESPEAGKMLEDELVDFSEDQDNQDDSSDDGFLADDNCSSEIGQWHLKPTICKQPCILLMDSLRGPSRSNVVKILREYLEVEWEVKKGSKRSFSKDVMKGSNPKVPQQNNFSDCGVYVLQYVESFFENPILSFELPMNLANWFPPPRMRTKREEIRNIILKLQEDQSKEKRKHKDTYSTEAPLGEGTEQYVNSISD
SENP8 block-1: inhibitors of human SENP8 protease. Q96LD8. purified SENP8, Z-RLRGG-aminoluciferin cleavage, luminescence. inhibition, % at 10 µM. actives 1.2% (n = 330,000); in the data active = inhibition above about 50%
SENP8 block-2: inhibitors of human SENP8 protease; actives 0.64% (n = 360,000); recombinant SENP8, Nedd8 substrate fluorescence; inhibition, % at 20 µM; in the data active = inhibition mostly above about 40%, no sharp cut-off; inactive = mostly below about 27%
Platelet DG rel: platelet dense granule release activity; AID 1663; human platelet-rich plasma, SFLLRN dense granule ATP release, luminescence; inhibition, %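 (compounds screened at 7.5 µM in platelet-rich plasma)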; actives 0.22% (n = 300,000);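 active = mean replicate score, as percent of positive control, at or above 50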
SENP7 inh: inhibitors of human SENP7 protease. actives 1.5% (n = 330,000). recombinant SENP7, Z-RLRGG-aminoluciferin luminescence, 40 min. inhibition, % at 5 µM. Q9BQF6;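 active = inhibition above about 50% at the single test dose, limit read from the data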
SENP1 FRET inh: SENP1 (human) catalytic domain inhibition | recombinant SENP1 catalytic domain, CyPet-SUMO1-YPet FRET cleavage | inhibition, % at 10 µM | actives 0.21% (n = 360,000);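 active = inhibition at least 30% at 10 µM, raw YFP signal under a set limit, fluorescence ratio 0.5 to 1.5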
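Compound: 10 µM single point, 0.5% DMSO; Test system: hSENP1 catalytic domain, recombinant; Timing: 50 min reaction at room temperature; Technique: FRET, CFP and YFP emission; Control set: no-enzyme wells low, DMSO-plus-enzyme wells high control.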
SENP8 confirm: human SENP8 inhibition, confirmed; shares compounds with SENP7 inh; Recombinant SENP8, Z-RLRGG-aminoluciferin luminescence, 60 min; inhibition, % at 12.5 µM; actives 40% (n = 6,200);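 active = mean inhibition across replicates above about 50%, limit read from the data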
SENP6 confirm: confirmation of human SENP6 protease inhibitors; shares compounds with SENP7 inh; recombinant SENP6, Z-RLRGG-aminoluciferin luminescence; actives 58% (n = 6,200); inhibition, % at 12.5 µM
SENP7 confirm: human SENP7 inhibition, confirmed. inhibition, % at 12.5 µM. recombinant SENP7, Z-RLRGG-aminoluciferin luminescence, 40 min. shares compounds with SENP7 inh. actives 69% (n = 6,200)
Casp3 select: selectivity test for SENP inhibitors: human caspase-3 inhibition | shares compounds with SENP7 inh | purified caspase-3, Z-DEVD-aminoluciferin luminescence, 60 min | inhibition, % at 12.5 µM | actives 60% (n = 6,200) | AID 488918;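 active = mean inhibition above about 50%, limit read from the data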
SENP luc ctr: interferes with luciferase luminescence in SENP counter-screen. shares compounds with SENP7 inh. Pre-incubated SENP8/Z-RLRGG-aminoluciferin, luciferase luminescence interference. inhibition, % at 12.5 µM. actives 39% (n = 6,200);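 active = mean inhibition above about 50% when retested at one dose, limit read from the data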
Hits are given with their value; . = inactive; / = not tested or not shown. Most compounds without a hit are left out; they make up all but 2.6% or so of the library.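 The calls were made as follows, unless noted: active = mean inhibition above about 50% in the one-dose retest (limit read from the data); inactive = the rest.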

SMILES	SENP6 block	SENP8 block-1	SENP8 block-2	Platelet DG rel	SENP7 inh	SENP1 FRET inh	SENP8 confirm	SENP6 confirm	SENP7 confirm	Casp3 select	SENP luc ctr
Nc1ccc2nn(-c3ccccc3)nc2c1	74	66	.	/	.	.	.	65	82	62	.
CC1CCN(C(=O)N[C@@H](Cc2ccccc2)C(=O)O)CC1	.	.	.	.	.	.	/	/	/	/	/
COc1ccc2c(C#N)c3ccccn3c2c1	50.0	.	.	.	.	.	.	51.5	.	.	.
Cc1ccc(C(=O)Nc2cccc(C(=O)O)c2)cc1S(=O)(=O)N1CCCCC1	93	88	.	/	94	.	96	96	102	83	79
CN(C(=O)c1cccc(NC(=O)Cc2ccc(NC(=O)C3CCN(C(=O)C4CCCC4)CC3)cc2)c1)C1CCCCC1	/	/	.	/	/	.	/	/	/	/	/
CC1(C)CC(N2CCC(=O)N(C3CC(C)(C)NC(C)(C)C3)C2)CC(C)(C)N1	.	.	.	.	.	.	/	/	/	/	/
c1ccc(-c2noc(C3CCCCC3)n2)nc1	59	.	.	.	55	.	.	50	83	79	.
CCC(=O)Oc1ccc2c(c1)O/C(=C\c1ccco1)C2=O	.	.	.	.	.	.	/	/	/	/	/
COc1cccc(NC(=O)COC(=O)C2=NN(c3ccccc3)C(=O)CC2)c1	.	.	.	/	.	.	/	/	/	/	/
COc1ccc(C(=O)c2coc3ccc(OC(C)=O)cc23)cc1	.	60	.	.	.	.	58	55	66	50	.
COc1ccc(/C=C/C(=O)c2ccc3c(c2)OCO3)c(OC)c1	84	.	.	.	83	.	87	78	94	.	66
N#C/C(=C(/O)c1ccco1)c1nc2ccccc2s1	90	81	.	.	57	.	91	91	100	91	74
COC(=O)c1ccc(NC(=O)c2cc3sccc3n2C)cc1	/	/	.	.	/	.	/	/	/	/	/
C/C(=N/OC(=O)C1CC1c1ccccc1)c1ccccc1 (stereo not given)	.	.	.	.	.	.	/	/	/	/	/
CSc1ccccc1NC(=O)C1CC(c2c(F)cccc2Cl)=NO1 (stereo not given)	.	.	.	.	.	.	/	/	/	/	/
COc1ccc2occ(C(=O)c3cccs3)c2c1	69	.	.	.	52	.	56	58	84	52	62
O=C1c2ccccc2C(=O)C1c1ccc2ccccc2n1	81	81	.	.	99	.	.	.	.	.	.
O=C(N/N=C/c1ccncc1)c1cccc(S(=O)(=O)N2CCCC2)c1	.	.	.	/	.	.	/	/	/	/	/
COc1ccc(/C=N/NC(=O)c2nn(-c3ccc(C)c(C)c3)c(=O)c3ccccc23)cc1	.	.	.	.	.	.	/	/	/	/	/
c1ccc(-c2noc(-c3cccnc3)n2)nc1	.	.	.	.	57	.	51	.	78	85	58
COc1ccc(C(=O)Nc2cc(OC)nc(OC)n2)cc1	87.1	73.9	.	55.5	82.8	.	83.2	83.1	97.2	92.1	84.0
COc1ccc(SCC(=O)Nc2ccccc2Cl)cc1	.	.	.	.	.	.	/	/	/	/	/
O=C1C(Cl)=C(N2CCCCCC2)C(=O)N1c1ccc(Cl)cc1	.	.	.	.	.	.	/	/	/	/	/
Cc1cc(C)n2nc(C(=O)NCc3ccco3)cc2n1	.	.	.	.	.	.	/	/	/	/	/
Cc1cc2cc(OCc3ccccc3)ccc2n1C	50.4	.	.	.	.	.	.	.	.	.	.
SMILES	SENP6 block	SENP8 block-1	SENP8 block-2	Platelet DG rel	SENP7 inh	SENP1 FRET inh	SENP8 confirm	SENP6 confirm	SENP7 confirm	Casp3 select	SENP luc ctr
Oc1sc(C=Nc2ccccc2)c2ccccc12	.	62	.	.	60	.	81	83	96	53	82
COc1cccc(C(=O)/C=C/Nc2cc(C)ccc2O)c1	92	84	.	.	101	.	.	92	99	72	87
CC(=O)Nc1ccc(NC(=O)Nc2ccc3c(c2)N(C)C(=O)CS3)cc1	.	.	.	.	.	.	/	/	/	/	/
Cc1cc(-n2c(C)c3c(C)nnc(C)c3c2C)ccc1N	.	.	/	.	.	/	/	/	/	/	/
CC(=O)Nc1ccc(Nc2ccc3nonc3c2[N+](=O)[O-])cc1	.	.	.	.	.	.	/	/	/	/	/
COc1ccc(NC(=O)c2ccc3c(c2)OCO3)cc1	68	62	.	.	60	.	63	61	87	88	72
O=C(COc1ccccc1)Nc1c2c(nn1-c1ccc(F)cc1)CS(=O)C2 (stereo not given)	/	/	.	/	/	.	/	/	/	/	/
COc1ccc(N2CCN(C(=O)COCC(=O)O)CC2)cc1	.	.	.	.	.	.	/	/	/	/	/
CC(=O)Nc1ccc(/C=C2/Sc3ccccc3C2=O)cc1	66.3	62.1	.	.	93.6	.	.	.	.	.	.
Cc1ccccc1N1C(=O)C2C3CCC(O3)C2C1=O (stereo not given)	.	.	.	.	.	.	/	/	/	/	/
O=C(/C=C/c1c(F)cccc1Cl)Nc1cccnc1	87	83	.	.	90	.	.	85	98	87	.
COC(=O)c1ccc(COC(=O)C2CCN(S(=O)(=O)c3ccccc3C(=O)OC)CC2)cc1	.	.	.	/	.	.	/	/	/	/	/
O=C(Nc1nc2cc3c(cc2s1)OCCO3)c1cccc(N2C(=O)CCC2=O)c1	.	.	.	.	.	.	/	/	/	/	/
COc1ccc(N/C=C/C(=O)c2ccc3c(c2)OCO3)cc1OC	.	.	.	.	.	.	/	/	/	/	/
Cc1cc(NC(=O)C2CC2)ncc1NC(=O)C12CC3CC(CC(C3)C1)C2	.	.	.	.	.	.	/	/	/	/	/
O=C(OCC(=O)N1CCC(Cc2ccccc2)CC1)c1ccc(CO)cc1	.	.	.	/	.	.	/	/	/	/	/
O=C(NC1C(=O)NNC1c1ccccc1)c1ccc(F)cc1 (stereo not given)	.	.	.	.	.	.	/	/	/	/	/
CC(=O)Oc1ccccc1/C=C/c1nc2ccccc2c(=O)o1	76	65	.	.	66	.	77	74	90	94	57
COc1ccc2sc3ccccc3c(=O)c2c1	88	74	.	.	81	.	.	.	78	53	.
